In brackets after ≈: the same amount, converted by molar mass.

Holding throughout (format): functional
Assay [1] concerns Staphylococcus aureus. Briefly: Antibacterial activity against Staphylococcus aureus ATCC 25923 after 24 hrs by broth microdilution method. The conditions noted are these: ATCC 25923, 24 h. In a few lines:
(§1)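 Broth microdilution in Mueller-Hinton broth, run to NCCLS (2001). Overnight cultures were set to 2×10^6 CFU/ml final per well. Compounds were dissolved in 1% DMSO and tested as two-fold serial dilutions. TTC (0.05% final) served as growth indicator. Growth was read by absorbance at 600 nm after 24 h at 37 °C. MIC was the lowest concentration with no visible growth. Triplicate, with two growth controls.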

The test system of assay [2] is Staphylococcus aureus. Description: Antibacterial activity against Staphylococcus aureus ATCC 25923 at 20 ug/disk after 24 hrs by agar diffusion method. The conditions noted are these: ATCC 25923, 24 h, read-out: IZ. Put shortly: (§2)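 Disc diffusion on 4-mm Mueller-Hinton agar, inoculated from 24 h MHB cultures (37 °C) diluted to 2×10^6 CFU/ml to give semiconfluent growth. 6-mm discs were impregnated with 1 mg/ml DMSO stock solutions. Plates were incubated 24 h at 37 °C and inhibition zone diameters measured in mm. DMSO solvent control; triplicate, averaged.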

For assay [3], the system named is Staphylococcus epidermidis. Description: Antibacterial activity against Staphylococcus epidermidis ATCC 12228 after 24 hrs by broth microdilution method. The conditions noted are these: ATCC 12228, 24 h. Put shortly: as §1
In assay [4] the test system is Klebsiella pneumoniae. Description: Antibacterial activity against Klebsiella pneumoniae NCIMB 9111 at 20 ug/disk after 24 hrs by agar diffusion method. Conditions: NCIMB 9111, 24 h, read-out: IZ. Put shortly: as §2
The test system of assay [5] is Candida albicans. Description: Antifungal activity against Candida albicans ATCC 24433 after 48 hrs by broth microdilution method. Put shortly:
(§3)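 Broth microdilution (NCCLS) in Sabouraud dextrose broth, 2×10^5 CFU/ml per well. Compounds in 1% DMSO were two-fold serially diluted over 62.5–1000, with 0.05% final triphenyltetrazolium chloride as growth indicator. Plates were incubated 48 h at 26 °C and growth read by absorbance at 600 nm. MIC is the lowest concentration without visible growth. Triplicate, with two growth controls.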

Assay [6] relates to Klebsiella pneumoniae. Description: Antibacterial activity against Klebsiella pneumoniae NCIMB 9111 after 24 hrs by broth microdilution method. Conditions: NCIMB 9111, 24 h. In a few lines: as §1
In assay [7] the test system is Candida albicans. Briefly: Antifungal activity against Candida albicans ATCC 10259 after 48 hrs by broth microdilution method. In a few lines:
as §3

In assay [8] the test system is Bacillus subtilis. Description: Antibacterial activity against Bacillus subtilis ATCC 6633 after 24 hrs by broth microdilution method. Conditions: ATCC 6633, 24 h. Put shortly:
as §1

Assay [9] concerns Enterococcus faecalis. Description: Antibacterial activity against Enterococcus faecalis ATCC 29212 at 20 ug/disk after 24 hrs by agar diffusion method. Conditions: ATCC 29212, 24 h, read-out: IZ. Put shortly:
as §2

For assay [10], the system named is Enterococcus faecalis. Description: Antibacterial activity against Enterococcus faecalis ATCC 29212 after 24 hrs by broth microdilution method. Conditions: ATCC 29212, 24 h. In a few lines: as §1
For assay [11], the system named is Micrococcus luteus. Briefly: Antibacterial activity against Micrococcus luteus ATCC 10240 at 20 ug/disk after 24 hrs by agar diffusion method. Conditions: ATCC 10240, 24 h, read-out: IZ. In a few lines: as §2
In assay [12] the test system is Escherichia coli. Briefly: Antibacterial activity against Escherichia coli ATCC 25922 at 20 ug/disk after 24 hrs by agar diffusion method. The conditions noted are these: ATCC 25922, 24 h, read-out: IZ. Put shortly:
as §2

The subject of assay [13] is Pseudomonas aeruginosa. Description: Antibacterial activity against Pseudomonas aeruginosa ATCC 27853 after 24 hrs by broth microdilution method. Conditions: ATCC 27853, 24 h. Put shortly:
as §1

In assay [14] the test system is Bacillus subtilis. Description: Antibacterial activity against Bacillus subtilis ATCC 6633 at 20 ug/disk after 24 hrs by agar diffusion method. The conditions noted are these: ATCC 6633, 24 h, read-out: IZ. In a few lines: as §2
For assay [15], the system named is Staphylococcus epidermidis. Briefly: Antibacterial activity against Staphylococcus epidermidis ATCC 12228 at 20 ug/disk after 24 hrs by agar diffusion method. The conditions noted are these: ATCC 12228, 24 h, read-out: IZ. In a few lines: as §2
The test system of assay [16] is Micrococcus luteus. Description: Antibacterial activity against Micrococcus luteus ATCC 10240 after 24 hrs by broth microdilution method. Conditions: ATCC 10240, 24 h. In a few lines: as §1
Assay [17] deals with Candida albicans. Briefly: Antifungal activity against Candida albicans ATCC 10259 at 20 ug/disk after 72 hrs by agar diffusion method. Conditions: ATCC 10259, 72 h, read-out: IZ. Put shortly: (§4)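 Candida albicans grown 24 h at 25 °C in Sabouraud dextrose broth and diluted to 1×10^8 CFU/ml. This inoculum was spread on 4-mm Sabouraud dextrose agar. 6-mm discs were impregnated with 1 mg/ml DMSO stock solutions and incubated 72 h at 26 °C. Inhibition zone diameters measured in mm; DMSO control; triplicate, averaged.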

Assay [18] relates to Escherichia coli. Description: Antibacterial activity against Escherichia coli ATCC 25922 after 24 hrs by broth microdilution method. Conditions: ATCC 25922, 24 h. Put shortly: as §1
Assay [19] relates to Candida albicans. Description: Antifungal activity against Candida albicans ATCC 24433 at 20 ug/disk after 72 hrs by agar diffusion method. Conditions: ATCC 24433, 72 h, read-out: IZ. In a few lines: as §4
The subject of assay [20] is Pseudomonas aeruginosa. Description: Antibacterial activity against Pseudomonas aeruginosa ATCC 27853 at 20 ug/disk after 24 hrs by agar diffusion method. The conditions noted are these: ATCC 27853, 24 h, read-out: IZ. In a few lines:
as §2

Assay [21] relates to Staphylococcus aureus. Description: Antibacterial activity against Staphylococcus aureus ATCC 25923 at 10 ug/disk after 24 hrs by agar diffusion method. Conditions: ATCC 25923, 24 h, read-out: IZ. In a few lines: (§5)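 Reference antibiotic discs (ampicillin or amikacin) placed on 4-mm Mueller-Hinton agar inoculated to semiconfluent growth from 2×10^6 CFU/ml suspensions. Incubation 24 h at 37 °C, then inhibition zone diameter read in mm. Triplicate, averaged; done per NCCLS 1993 disc standard.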

Assay [22] has as its system Staphylococcus epidermidis. Description: Antibacterial activity against Staphylococcus epidermidis ATCC 12228 at 10 ug/disk after 24 hrs by agar diffusion method. Conditions: ATCC 12228, 24 h, read-out: IZ. In a few lines:
as §5

The test system of assay [23] is Bacillus subtilis. Briefly: Antibacterial activity against Bacillus subtilis ATCC 6633 at 10 ug/disk after 24 hrs by agar diffusion method. The conditions noted are these: ATCC 6633, 24 h, read-out: IZ. In a few lines: as §5
The test system of assay [24] is Enterococcus faecalis. Description: Antibacterial activity against Enterococcus faecalis ATCC 29212 at 10 ug/disk after 24 hrs by agar diffusion method. Conditions: ATCC 29212, 24 h, read-out: IZ. Put shortly:
as §5

In assay [25] the test system is Micrococcus luteus. Description: Antibacterial activity against Micrococcus luteus ATCC 10240 at 10 ug/disk after 24 hrs by agar diffusion method. Conditions: ATCC 10240, 24 h, read-out: IZ. In a few lines:
as §5

The subject of assay [26] is Klebsiella pneumoniae. Description: Antibacterial activity against Klebsiella pneumoniae NCIMB 9111 at 10 ug/disk after 24 hrs by agar diffusion method. Conditions: NCIMB 9111, 24 h, read-out: IZ. Put shortly:
as §5

Assay [27] concerns Escherichia coli. Briefly: Antibacterial activity against Escherichia coli ATCC 25922 at 10 ug/disk after 24 hrs by agar diffusion method. The conditions noted are these: ATCC 25922, 24 h, read-out: IZ.
Assay [28] concerns Pseudomonas aeruginosa. Description: Antibacterial activity against Pseudomonas aeruginosa ATCC 27853 at 10 ug/disk after 24 hrs by agar diffusion method. Conditions: ATCC 27853, 24 h, read-out: IZ. In a few lines:
as §5

As to `O=C(N[C@@H](Cc1ccccc1)C(=O)O)OCc1ccccc1`, the MBC was more than 3340 µM with Staphylococcus aureus [1]; more than 3340 µM in assay [3]; more than 3340 µM in the assay with Klebsiella pneumoniae [6]; 3340 µM (≈ 1000 µg/mL) in the assay with Bacillus subtilis [8]; more than 3340 µM in the assay with Enterococcus faecalis [10]; more than 3340 µM with Pseudomonas aeruginosa [13]. The MBC against Micrococcus luteus [16] and in the assay with Escherichia coli [18] was more than 3340 µM each time. In addition, the MIC with Staphylococcus aureus [1] turned out to be 3340 µM (≈ 1000 µg/mL); in assay [3], 3340 µM (≈ 1000 µg/mL); in the assay on Candida albicans [5] (ATCC 24433, 48 h) it was 830 µM (≈ 248 µg/mL); against Klebsiella pneumoniae [6], 3340 µM (≈ 1000 µg/mL); in the assay on Candida albicans [7] (ATCC 10259, 48 h) it was 830 µM (≈ 248 µg/mL); against Bacillus subtilis [8] it was 1670 µM (≈ 500 µg/mL). The minimal inhibitory concentration (MIC) in the assay on Enterococcus faecalis [10] was more than 3340 µM; in the assay with Pseudomonas aeruginosa [13] it was more than 3340 µM; against Micrococcus luteus [16], 3340 µM (≈ 1000 µg/mL); with Escherichia coli [18], 3340 µM (≈ 1000 µg/mL). The zone of inhibition at 20 µg/disc in the assay on Staphylococcus aureus [2], with Klebsiella pneumoniae [4], in the assay on Enterococcus faecalis [9], in the assay with Micrococcus luteus [11], in the assay with Escherichia coli [12] and with Bacillus subtilis [14] was 0 mm in each case. Besides, the zone of inhibition at 20 µg/disc stood at 8 mm in assay [15], 0 mm in the assay with Candida albicans [17], 0 mm in the assay with Candida albicans [19] and 0 mm in the assay with Pseudomonas aeruginosa [20]. In addition, the MFC in the assay on Candida albicans [5] (ATCC 24433, 48 h) was 1660 µM (≈ 497 µg/mL); against Candida albicans [7] (ATCC 10259, 48 h) it was 1660 µM (≈ 497 µg/mL).
As for `CC1(C)S[C@@H]2[C@H](NC(=O)[C@H](N)c3ccccc3)C(=O)N2[C@H]1C(=O)O` [AMPICILLIN], the minimum bactericidal concentration (MBC) in the assay with Staphylococcus aureus [1] turned out to be 4 µM (≈ 1.4 µg/mL); in assay [3] it was 6 µM (≈ 2.1 µg/mL); against Klebsiella pneumoniae [6], 33 µM (≈ 11.5 µg/mL); in the assay with Bacillus subtilis [8], 10 µM (≈ 3.49 µg/mL); against Enterococcus faecalis [10], 6 µM (≈ 2.1 µg/mL); with Pseudomonas aeruginosa [13], 46 µM (≈ 16.1 µg/mL). In addition, the minimum bactericidal concentration (MBC) against Micrococcus luteus [16] was 2 µM (≈ 0.699 µg/mL); against Escherichia coli [18] it was 22 µM (≈ 7.69 µg/mL). Further, the MIC was determined as 3 µM (≈ 1.05 µg/mL) in assay [3]; 11 µM (≈ 3.84 µg/mL) against Klebsiella pneumoniae [6]; 5 µM (≈ 1.75 µg/mL) in the assay on Bacillus subtilis [8]; 3 µM (≈ 1.05 µg/mL) against Enterococcus faecalis [10]; 23 µM (≈ 8.04 µg/mL) against Pseudomonas aeruginosa [13]; 1 µM (≈ 0.349 µg/mL) against Micrococcus luteus [16]. For the same molecule, 11 µM (≈ 3.84 µg/mL) was the least that counted as inhibitory in the assay on Escherichia coli [18] (MIC). Besides, the zone of inhibition at 10 µg/disc is 26 mm in the assay with Staphylococcus aureus [21]; 12 mm in [22]; 15 mm with Bacillus subtilis [23]; 16 mm in the assay with Enterococcus faecalis [24]; 33 mm in the assay on Micrococcus luteus [25]; 23 mm in the assay on Klebsiella pneumoniae [26]. Besides, in the assay with Escherichia coli [27], the zone of inhibition at 10 µg/disc amounted to 18 mm.
Consider NYSTATIN, for which, in the assay with Candida albicans [5], the MFC came to 60 µM and the minimal inhibitory concentration (MIC) turned out to be 30 µM. In the assay with Candida albicans [7], the minimal fungicidal concentration (MFC) was found to be 140 µM and the lowest concentration to inhibit growth (MIC) was 70 µM.
`NCC[C@H](O)C(=O)N[C@@H]1C[C@H](N)[C@@H](O[C@H]2O[C@H](CN)[C@@H](O)[C@H](O)[C@H]2O)[C@H](O)[C@H]1O[C@H]1O[C@H](CO)[C@@H](O)[C@H](N)[C@H]1O` [AMIKACIN]: the zone of inhibition at 10 µg/disc amounted to 25 mm with Staphylococcus aureus [21]; 33 mm in assay [22]; 32 mm with Bacillus subtilis [23]; 23 mm in the assay with Enterococcus faecalis [24]; 31 mm in the assay with Micrococcus luteus [25]; 25 mm in the assay on Klebsiella pneumoniae [26]. For the same molecule, the zone of inhibition at 10 µg/disc with Pseudomonas aeruginosa [28] and in the assay on Escherichia coli [27] was 30 mm each time. Further, the MBC with Klebsiella pneumoniae [6] is 9 µM (≈ 5.27 µg/mL); in the assay with Pseudomonas aeruginosa [13], 12 µM (≈ 7.03 µg/mL); in the assay with Escherichia coli [18] it was 6 µM (≈ 3.51 µg/mL). The minimum inhibitory concentration (MIC) in the assay with Klebsiella pneumoniae [6] was found to be 3 µM (≈ 1.76 µg/mL); with Pseudomonas aeruginosa [13], 6 µM (≈ 3.51 µg/mL); against Escherichia coli [18], 3 µM (≈ 1.76 µg/mL).

The record behind these values is ChEMBL document CHEMBL1137701, “Synthesis, characterization and antimicrobial activity of Co(II), Zn(II) and Cd(II) complexes with N-benzyloxycarbonyl-S-phenylalanine” (2009).
